Among the data in ChEMBL document CHEMBL3526048, “In vitro metabolism of rivoglitazone, a novel peroxisome proliferator-activated receptor γ agonist, in rat, monkey, and human liver microsomes and freshly isolated hepatocytes” (Drug Metab Dispos, 2011) are Drug metabolism values, retold here.

Molecules are shown by their SMILES.

The test system of data set [1] is Liver microsome. The data set can be described thus: Drug metabolism in Sprague-Dawley rat liver microsomes assessed as formation of 3-(4-((6-methoxy-1-methyl-1H-benzo[d]imidazol-2-yl)methoxy)phenyl)-2-(methylthio)propanoic acid at 20 uM after 2 to 4 hrs by radio-HPLC/LC-MS/MS analysis in presence of NADPH-generating system/SAM and UDPGA/SAM. The data set is classed as ADME. For orientation: Microsomes from liver hold many membrane-bound enzymes, among them those of drug oxidation.

The target in data set [2] is T1, UDP-glucuronosyltransferase 2B7 (Homo sapiens, UniProt P16662).
T1 sequence (P16662 whole entry): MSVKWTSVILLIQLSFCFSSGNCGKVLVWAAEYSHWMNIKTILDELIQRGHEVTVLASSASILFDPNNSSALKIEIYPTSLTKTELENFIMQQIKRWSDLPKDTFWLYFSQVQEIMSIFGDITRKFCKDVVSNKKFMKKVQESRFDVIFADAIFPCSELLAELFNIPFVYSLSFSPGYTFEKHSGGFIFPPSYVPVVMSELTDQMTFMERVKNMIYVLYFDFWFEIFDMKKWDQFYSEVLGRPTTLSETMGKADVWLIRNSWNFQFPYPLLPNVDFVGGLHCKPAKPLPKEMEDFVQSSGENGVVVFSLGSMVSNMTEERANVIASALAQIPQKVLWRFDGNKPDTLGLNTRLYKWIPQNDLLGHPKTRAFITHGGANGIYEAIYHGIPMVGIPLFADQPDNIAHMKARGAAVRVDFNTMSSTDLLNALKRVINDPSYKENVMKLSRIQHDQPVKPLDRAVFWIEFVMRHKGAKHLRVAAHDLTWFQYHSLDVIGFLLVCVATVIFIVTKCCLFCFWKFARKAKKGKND
The data set can be described thus: Activity of human UGT2B7 expressed in microsomes isolated from baculovirus infected insect cell assessed as enzyme-mediated 5-(4-((6-hydroxy-1-methyl-1H-benzo[d]imidazol-2-yl)methoxy)benzyl)thiazolidine-2,4-dione formation at 20 uM after 4 hrs by radio-HPLC/LC-MS/MS analysis in presence of NADPH-generating system/SAM. Format: ADME.

Data set [3] has as its target T2, UDP-glucuronosyltransferase 2B17 (Homo sapiens, UniProt O75795).
T2 sequence (O75795 whole entry): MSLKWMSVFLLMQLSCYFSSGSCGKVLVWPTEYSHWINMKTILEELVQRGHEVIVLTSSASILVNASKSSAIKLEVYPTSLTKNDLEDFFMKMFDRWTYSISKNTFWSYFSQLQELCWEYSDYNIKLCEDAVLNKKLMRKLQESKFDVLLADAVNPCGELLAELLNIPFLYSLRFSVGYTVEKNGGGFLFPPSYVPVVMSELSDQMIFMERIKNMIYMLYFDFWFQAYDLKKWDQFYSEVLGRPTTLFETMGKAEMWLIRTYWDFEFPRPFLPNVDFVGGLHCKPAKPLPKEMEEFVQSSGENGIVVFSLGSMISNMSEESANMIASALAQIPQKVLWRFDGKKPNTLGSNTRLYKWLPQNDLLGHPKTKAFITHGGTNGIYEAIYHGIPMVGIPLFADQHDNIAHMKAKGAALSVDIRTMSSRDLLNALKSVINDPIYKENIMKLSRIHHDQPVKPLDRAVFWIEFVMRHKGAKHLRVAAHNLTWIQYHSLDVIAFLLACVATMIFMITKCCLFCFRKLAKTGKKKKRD
The data set can be described thus: Activity of human UGT2B17 expressed in microsomes isolated from baculovirus infected insect cell assessed as enzyme-mediated 2-mercapto-3-(4-((6-methoxy-1-methyl-1H-benzo[d]imidazol-2-yl)methoxy)phenyl)propanoic acid formation at 20 uM after 4 hrs by radio-HPLC/LC-MS/MS analysis in presence of UDPGA. The data set is classed as ADME.

The nature of data set [4]: Drug metabolism in rat hepatocytes assessed as formation of (2S,3S,4S,5R,6R)-6-((1-carboxy-2-(4-((6-methoxy-1-methyl-1H-benzo[d]imidazol-2-yl)methoxy)phenyl)ethylthio)carbonylamino)-3,4,5-trihydroxytetrahydro-2H-pyran-2-carboxylic acid at 30 uM after 3 hrs by radio-HPLC/LC-MS/MS analysis in presence of UDPGA and UDPGA/SAM. The data set is classed as ADME, cell-based, Hepatocyte.

The target in data set [5] is Cytochrome P450 2C9 (Homo sapiens, UniProt P11712). The data set can be described thus: Activity of human CYP2C9 expressed in microsomes isolated from baculovirus infected insect cell assessed as enzyme-mediated (2S,3S,4S,5R,6R)-3,4,5-trihydroxy-6-(5-(4-((6-methoxy-1-methyl-1H-benzo[d]imidazol-2-yl)methoxy)benzyl)-2,4-dioxothiazolidin-3-yl)tetrahydro-2H-pyran-2-carboxylic acid formation at 20 uM after 2 hrs by radio-HPLC/LC-MS/MS analysis in presence of UDPGA and UDPGA/SAM. Format: ADME.

Data set [6] has as its target T3, Cytochrome P450 1A2 (Homo sapiens, UniProt P05177).
T3 sequence (P05177 whole entry): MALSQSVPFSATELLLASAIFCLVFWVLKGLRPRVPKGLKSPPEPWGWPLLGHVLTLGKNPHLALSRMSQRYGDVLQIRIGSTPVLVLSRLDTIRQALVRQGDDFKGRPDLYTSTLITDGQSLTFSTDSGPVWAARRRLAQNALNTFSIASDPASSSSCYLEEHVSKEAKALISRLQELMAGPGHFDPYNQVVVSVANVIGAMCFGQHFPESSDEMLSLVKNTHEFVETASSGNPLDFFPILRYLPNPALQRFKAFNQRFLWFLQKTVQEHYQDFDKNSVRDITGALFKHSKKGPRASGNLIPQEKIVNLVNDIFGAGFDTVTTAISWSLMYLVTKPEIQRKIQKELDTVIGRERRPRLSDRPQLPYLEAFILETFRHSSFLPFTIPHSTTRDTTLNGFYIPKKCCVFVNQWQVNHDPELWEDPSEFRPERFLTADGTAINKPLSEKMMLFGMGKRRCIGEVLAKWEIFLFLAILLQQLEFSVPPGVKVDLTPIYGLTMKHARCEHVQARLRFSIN
The data set can be described thus: Activity of human CYP1A2 expressed in microsomes isolated from baculovirus infected insect cell assessed as enzyme-mediated 2-hydroxy-3-(4-((6-methoxy-1-methyl-1H-benzo[d]imidazol-2-yl)methoxy)phenyl)propanamide formation at 20 uM after 2 hrs by radio-HPLC/LC-MS/MS analysis in presence of NADPH-generating system and NADPH-generating system/SAM. The data set is classed as ADME. Put shortly: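 Baculovirus/insect-cell microsomes expressing single human CYPs, 1 mg/ml protein, with 50 mM potassium phosphate (pH 7.4) or 100 mM Tris-HCl (pH 7.5). NADPH-generating system: 2 mM NADP⁺, 20 mM glucose 6-phosphate, 2 units/ml G6PDH, 10 mM MgCl₂. [¹⁴C]rivoglitazone at 20 μM, 2 h at 37°C with shaking. Control used insect-cell control supersomes. Stopped with acetonitrile; supernatant concentrated under nitrogen; metabolites analysed by radio-HPLC, LC-MS and LC-MS/MS.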

The target in data set [7] is Cytochrome P450 2D6 (Homo sapiens, UniProt P10635). The data set can be described thus: Activity of human CYP2D6 expressed in microsomes isolated from baculovirus infected insect cell assessed as enzyme-mediated (2S,3S,4S,5R,6R)-6-((1-carboxy-2-(4-((6-methoxy-1-methyl-1H-benzo[d]imidazol-2-yl)methoxy)phenyl)ethylthio)carbonylamino)-3,4,5-trihydroxytetrahydro-2H-pyran-2-carboxylic acid formation at 20 uM after 2 hrs by radio-HPLC/LC-MS/MS analysis in presence of NADPH-generating system/SAM. The data set is classed as ADME.

The test system of data set [8] is Hepatocyte. The data set can be described thus: Drug level in rat hepatocytes treated with [14C]-rivoglitazone at 30 uM after 3 hrs by radio-HPLC/LC-MS/MS analysis in presence of UDPGA, UDPGA/SAM and NADPH-generating system. Format: ADME, cell-based.

Sequence of Cytochrome P450 2C9 (P11712 whole entry): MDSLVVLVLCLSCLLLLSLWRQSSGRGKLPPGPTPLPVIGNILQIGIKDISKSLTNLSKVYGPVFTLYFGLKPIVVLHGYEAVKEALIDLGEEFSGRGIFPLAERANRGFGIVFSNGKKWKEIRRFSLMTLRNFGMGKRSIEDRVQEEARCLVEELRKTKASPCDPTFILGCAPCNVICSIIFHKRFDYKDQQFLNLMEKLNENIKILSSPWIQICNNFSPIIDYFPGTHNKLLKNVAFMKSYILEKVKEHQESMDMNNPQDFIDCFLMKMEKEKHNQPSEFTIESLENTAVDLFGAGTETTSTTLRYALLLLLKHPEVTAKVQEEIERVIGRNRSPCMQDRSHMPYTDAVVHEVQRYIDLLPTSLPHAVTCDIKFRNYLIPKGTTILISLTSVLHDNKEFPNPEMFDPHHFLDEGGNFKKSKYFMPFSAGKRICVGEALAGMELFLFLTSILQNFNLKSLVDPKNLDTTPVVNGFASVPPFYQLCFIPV
Sequence of Cytochrome P450 2D6 (P10635 whole entry): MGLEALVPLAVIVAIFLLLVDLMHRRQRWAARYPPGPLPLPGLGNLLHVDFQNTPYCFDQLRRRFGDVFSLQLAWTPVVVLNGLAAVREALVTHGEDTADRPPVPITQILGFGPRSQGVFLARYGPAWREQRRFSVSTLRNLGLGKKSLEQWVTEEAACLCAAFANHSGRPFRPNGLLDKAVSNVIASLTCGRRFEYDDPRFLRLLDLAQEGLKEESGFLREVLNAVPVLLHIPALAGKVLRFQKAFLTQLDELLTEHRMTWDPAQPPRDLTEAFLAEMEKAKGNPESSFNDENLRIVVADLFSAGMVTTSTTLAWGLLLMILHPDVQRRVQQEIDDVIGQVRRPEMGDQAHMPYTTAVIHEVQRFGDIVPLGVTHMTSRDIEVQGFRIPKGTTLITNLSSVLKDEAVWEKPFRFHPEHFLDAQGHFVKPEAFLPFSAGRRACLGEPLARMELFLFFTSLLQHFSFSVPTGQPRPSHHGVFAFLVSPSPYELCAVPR

On to `COc1ccc2nc(COc3ccc(C[14CH]4SC(=O)NC4=O)cc3)n(C)c2c1.Cl` (racemic), for which the Drug metabolism entry in data set [1] is “metabolite_detected”; in data set [2], “metabolite_not_detected”; in data set [3], “metabolite_not_detected”; in data set [4], “metabolite_detected”; in data set [5], “metabolite_not_detected”; in data set [6] it was “metabolite_detected”. Further, the Drug metabolism result in data set [7] was “metabolite_not_detected”.
On to `COc1ccc2nc(COc3ccc(CC(S)C(=O)O)cc3)n(C)c2c1` (stereo not drawn), for which, in data set [8], the Drug metabolism entry was “metabolite_not_detected”.
